CHRM1 agonist – human M1 muscarinic receptor agonists, primary screen, Fluo-8 calcium fluorescence, CHO-K1 cells, HTS; CHO-K1 hM1, agonist mode; 0% DMSO, 100% acetylcholine EC100; AID 588814, 2011; activation, % at 3 µM; actives 0.33% (n = 360,000); Muscarinic acetylcholine receptor M1 (Homo sapiens), P11229;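 active means activation above the run's mean compound activation plus 3 SD, cut at about 16% in these data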;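 further: peak over basal fluorescence ratio within a 140 s kinetic read after compound addition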
Target sequence (P11229 whole entry, looked up): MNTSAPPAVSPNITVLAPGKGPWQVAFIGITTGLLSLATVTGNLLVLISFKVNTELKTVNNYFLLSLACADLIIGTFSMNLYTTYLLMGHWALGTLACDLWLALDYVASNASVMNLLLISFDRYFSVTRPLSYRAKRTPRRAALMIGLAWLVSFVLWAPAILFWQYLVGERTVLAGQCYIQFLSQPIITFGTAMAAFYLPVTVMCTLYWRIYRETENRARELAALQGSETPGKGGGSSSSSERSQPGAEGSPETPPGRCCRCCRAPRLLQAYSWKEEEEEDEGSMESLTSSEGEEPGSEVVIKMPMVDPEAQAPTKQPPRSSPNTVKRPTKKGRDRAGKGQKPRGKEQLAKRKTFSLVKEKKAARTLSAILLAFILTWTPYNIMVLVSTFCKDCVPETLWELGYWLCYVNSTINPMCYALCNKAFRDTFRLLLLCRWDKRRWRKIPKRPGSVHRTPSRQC
M5 antag – human M5 muscarinic receptor antagonists, primary screen, CHO cells, Fluo-8 calcium fluorescence | Muscarinic acetylcholine receptor M5 (Homo sapiens), P08912 | CHO-hM5 cells, ACh EC80 | inhibition, % at 3 µM | actives 0.59% (n = 360,000);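 active means inhibition above a per-plate cutoff, the mean of that plate's test compounds plus 3 SD, cut at about 27% in these data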;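 further: 0% = acetylcholine EC80 with DMSO and 100% = DMSO without agonist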
M1 antag – human M1 muscarinic receptor antagonists, primary screen, CHO-K1 cells, Fluo-8 calcium fluorescence, 1536-well; CHO-K1 hM1, ACh EC80 antagonist; inhibition, % at 3 µM; actives 1.3% (n = 360,000); AID 588852, 2011;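 active means percent inhibition above its own plate's cutoff, namely the mean of that plate's compound wells plus 3 SD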;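 further: peak over basal fluorescence ratio during 140 s after agonist addition; 0% = ACh EC80 plus DMSO and 100% = DMSO alone without agonist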
M5 PAM – human M5 muscarinic receptor positive allosteric modulators, primary screen, CHO-K1 cells, Fluo-8 calcium fluorescence; CHO-K1 hM5, ACh EC20 PAM; 0% = ACh EC20, 100% = ACh EC100; activation, % at 3 µM; actives 0.3% (n = 360,000);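 active means activation above the run cutoff, the mean activation of all test compounds plus 3 SD, cut at about 18% in these data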
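Replicates: One well per compound, no replicates | System: Human M5 receptor in CHO-K1 cells | Benchmarks: Low control EC20 acetylcholine (0%), high control EC100 acetylcholine (100%) | Probe or stimulus: Acetylcholine, EC20 level | Times: Fluo-8 loading 80 min at 37 °C plus 30 min room temperature | Signal: Intracellular calcium via Fluo-8 fluorescence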
CHRM1 PAM – human M1 muscarinic receptor positive allosteric modulators, primary screen, CHO-K1 cells, Fluo-8 calcium fluorescence, 1536-well; Muscarinic acetylcholine receptor M1 (Homo sapiens), P11229; CHO-K1 hM1, ACh EC20; 0% = ACh EC20, 100% = maximal ACh; activation, % at 3 µM; actives 0.088% (n = 360,000); in the data active means activation above about 19%, passing the limit was not always enough
M5 ag – human M5 muscarinic receptor agonists, primary screen, CHO-K1 cells, Fluo-8 calcium fluorescence | CHO-K1 hM5 cells; 0% DMSO wells, 100% maximal acetylcholine response | actives 0.19% (n = 360,000) | activation, % at 3 µM | Muscarinic acetylcholine receptor M5 (Homo sapiens), P08912;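 active means activation above the run's mean over test compounds plus 3 SD, cut at about 23% in these data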;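 further: signal is peak over basal fluorescence ratio across the kinetic read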
* marks the source's active call; other numbers are inactive results; x = no result shown. Most compounds without a hit are left out; they make up all but 2% or so of the library.

SMILES	CHRM1 agonist	M5 antag	M1 antag	M5 PAM	CHRM1 PAM	M5 ag
CC(C)C[C@H]1CN(CCCC[C@H]2CNC(=O)C(=O)N2CCc2ccc(O)cc2)C(=O)C(=O)N1CCc1ccccc1	x	1	x	2	x	-4
CCOC(=O)N1CCC(NCCNC(=O)c2cccc(F)c2)CC1	66*	-2	64*	1	-33	2
COc1ccccc1-c1cc2nc(-c3ccccc3)cc(N3CCN(C(=O)c4ccco4)CC3)n2n1	-2	9	7	-3	-8	0
COc1cc(NC(=O)C2CC(c3ccccc3O)=NO2)cc(OC)c1OC (centres undefined)	0	6	0	-2	-4	3
COc1cccc(NC(=O)Nc2cc(C)ccc2OC)c1	-8	1	-4	-1	5	-4
COc1ccc(CCNc2oc(Cc3cccc4ccccc34)nc2C#N)cc1OC	-3	7	15	-17	-3	-2
Cc1csc2ncnc(NNC(=O)c3ccc(Cl)cc3)c12	4	25	43*	-32	-21	6
COCCC(=O)N1CCCC(CNS(=O)(=O)c2ccc(OC)cc2)C1 (centres undefined)	0	6	-1	2	7	5
CC(CN1CCN(CCOCCO)CC1)CN1c2ccccc2Sc2ccc(Cl)cc21 (centres undefined)	0	13	56*	-19	-28	2
CCN(C(=O)/C=C/c1ccc2c(c1)OCO2)c1ccccc1	-11	1	-15	20*	5	-5
O=C(Nc1ccccc1N1CCOCC1)c1ccccc1NS(=O)(=O)c1ccc(F)cc1	0	6	8	-14	-5	1
Cc1cc2nc(C(C)(C)C)c(Cc3ccccc3C(F)(F)F)n2c(C)c1Br	x	-4	x	-7	x	1
CCOC(=O)Cc1csc(NC(=O)Nc2ccc(OC(F)(F)F)cc2)n1	5	22	41*	-21	-17	11
CCC(=O)NCCc1nc2cc(NC(=O)Nc3ccccc3)ccc2n1C	-2	7	-8	-2	3	-2
Cc1cc2nnc(SC(C)C)n2c2ccccc12	-2	9	33*	7	-10	-3
Nc1nc2cc(Cl)c(Br)cc2o1	1	0	-6	5	1	-1
COc1ccc(C(CNC(=O)CCNS(=O)(=O)c2ccccc2)N2CCOCC2)cc1 (centres undefined)	-4	4	30*	-5	-13	0
COc1cc(OC)nc(Nc2nc(C(N)Cc3ccc(F)cc3)cs2)n1 (centres undefined)	3	9	13	1	-5	4
O=C(CCN1C(=O)c2ccccc2C1=O)c1ccccc1	3	19	-9	-1	9	2
CC(=O)N1N=C(c2ccc(Cl)cc2)OC1c1ccc(C(C)C)cc1 (centres undefined)	-2	-8	-9	33*	5	6
C[C@H](CO)N1C[C@H](C)[C@@H](CN(C)S(=O)(=O)c2cccc(C#N)c2)OCc2cn(nn2)CCCC1=O	-4	1	-17	2	12	1
CC(C)C(O)(C#CCN1CCCCC1)C(C)C	-14	31*	64*	-19	-27	-8
O=C1CCCCC(=O)[C@H](OC(=O)c2ccccc2)C[C@H](c2ccccc2)O1	x	9	x	-6	x	1
COc1ccc(NS(=O)(=O)c2cc(NC(=O)CCNC(C)=O)ccc2N2CCCCC2)cc1	-5	8	44*	0	-11	0
Cc1csc2ncnc(N3CCN(C(=S)Nc4ccc(C(F)(F)F)cc4)CC3)c12	-2	16	43*	-28	-14	-1
SMILES	CHRM1 agonist	M5 antag	M1 antag	M5 PAM	CHRM1 PAM	M5 ag
COc1ccc([C@H]2CC(=O)C=C(c3ccc(F)cc3OCc3ccccc3)C2)cc1	-2	4	6	3	-1	1
CN(C)c1ccc(NC(=O)c2sc(SCC(=O)Nc3nccs3)nc2N)cc1	2	16	24*	-17	-20	7
O=[N+]([O-])c1ccc(S(=O)(=O)NCCc2cn3ccccc3n2)cc1	-1	-6	-27	3	28*	1
Cc1onc(-c2ccccc2)c1C(=O)N1CCC(C)(C(=O)O)C1 (centres undefined)	-1	-2	-4	0	-3	2
CCCCCC[n+]1ccccc1/C=C/c1ccc(N(C)C)cc1	30*	64*	74*	-21	-33	42*
CC(=O)c1c(C)[nH]c(C(=O)Nc2cccc(C(F)(F)F)c2)c1C	3	29*	25*	-13	-16	7
COc1cccc(C(C(=O)NC2CCCC2)N2CCN(c3cc(C)nc4ccccc34)CC2)c1OC (centres undefined)	x	-5	x	10	x	-3
CC(C)N(C)Cc1nnnn1CC(=O)NCCc1cccc(C(F)(F)F)c1	-1	1	-9	22*	8	3
CCN1C(=O)C(CC(=O)Nc2ccccc2Cl)N(NC(=O)c2cccc(F)c2)C1=S (centres undefined)	-1	7	-4	-2	4	3
Cc1ccc(S(=O)(=O)N2C(=O)CCC2C(=O)O/N=C(\N)c2ccccc2)cc1 (centres undefined)	18*	-12	-9	17	19	7
COc1ccc(CNc2ncc(-c3cccc([N+](=O)[O-])c3)n2C)c(OC)c1OC	-9	4	54*	-17	-28	-21
Cc1noc(C)c1S(=O)(=O)N(C)C[C@@H]1OCc2cnnn2CCCC(=O)N([C@@H](C)CO)C[C@H]1C	-6	-2	-12	5	7	-2
CCOC(=O)[C@]12CCCC=C1N(Cc1ccco1)C(=O)[C@H](CC(=O)NCC13CC4CC(CC(C4)C1)C3)C2	x	2	x	2	x	-1
O=C(/C=C/c1ccccc1)CC(O)(c1ccccc1)C(F)(F)C(F)F (centres undefined)	-8	7	38*	-9	-22	-6
